In ChEMBL document CHEMBL4052814, “GNE-781, A Highly Advanced Potent and Selective Bromodomain Inhibitor of Cyclic Adenosine Monophosphate Response Element Binding Protein, Binding Protein (CBP)” (J Med Chem, 2017):

Key:
[1] = Oral bioavailability in cynomolgus monkey at 5 mg/kg by LC-MS/MS method; type: ADME, organism-based, Macaca fascicularis; conditions: in vivo
Outline: (§1)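 Non-naïve male cynomolgus monkeys, at least 2 years old, n = 3 per route. Given 1 mg/kg i.v. in EtOH/PEG400/water (20/15/65) or 5 mg/kg p.o. in 0.5% methylcellulose, 0.2% Tween 80; oral groups fasted. Plasma (K2EDTA) collected pre-dose to 24 h. Analysed by non-validated LC-MS/MS.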

[2] = Clearance in beagle dog at 1 mg/kg, iv or 5 mg/kg, po by LC-MS/MS method; type: ADME, organism-based, Canis lupus familiaris; conditions: in vivo
Outline: (§2)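 Non-naïve male beagle dogs, n = 3 per route. Dosed 1 mg/kg i.v. in EtOH/PEG400/water (20/15/65) or 5 mg/kg p.o. in 0.5% methylcellulose, 0.2% Tween 80; oral groups fasted overnight until 4 h post-dose. Peripheral blood taken pre-dose to 24 h and processed to K2EDTA plasma. Analysed by non-validated LC-MS/MS.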

[3] = Apparent permeability from apical side to basolateral side in MDCK cells at 10 uM measured after 180 mins by LC-MS/MS analysis; type: ADME, cell-based, Canis lupus familiaris; conditions: dog
[4] = Half life in cynomolgus monkey at 1 mg/kg, iv or 5 mg/kg, po by LC-MS/MS method; type: ADME, organism-based, Macaca fascicularis; conditions: in vivo; outline: as §1
[5] = target: Bromodomain-containing protein 9 (Homo sapiens, UniProt Q9H8M2); test: Displacement of biotinylated histone H3K14 peptide ligand from human recombinant His-tagged BRD9 measured after 10 mins by TR-FRET assay
[6] = Protein binding in human plasma at 5 uM incubated for 4 hrs measured by LC-MS/MS method; type: ADME, cell-free; conditions: read-out: PPB (converted)
[7] = Volume of distribution at steady state in cynomolgus monkey at 1 mg/kg, iv or 5 mg/kg, po by LC-MS/MS method; type: ADME, organism-based, Macaca fascicularis; conditions: in vivo, read-out: Vdss
Outline: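 Non-naïve male beagle dogs or cynomolgus monkeys, n=3 per route. Dosing was 1 mg/kg i.v. in EtOH/PEG400/water 20/15/65 or 5 mg/kg p.o. in 0.5% methylcellulose/0.2% Tween 80; the p.o. group was fasted overnight. Peripheral blood was taken pre-dose to 24 h into K2EDTA and processed to plasma. Quantified by LC-MS/MS.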

[8] = AUClast in Sprague-Dawley rat at 1 mg/kg, iv or 5 mg/kg, po by LC-MS/MS method; type: ADME, organism-based; conditions: in vivo
Outline: (§3)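 Male Sprague-Dawley rats, 6–9 weeks, n = 3 per route. Dosed 1 mg/kg i.v. in PEG400/water (35/65) or 5 mg/kg p.o. in 0.5% methylcellulose, 0.2% Tween 80; oral groups fasted overnight until 4 h post-dose. Catheter blood sampled 0.033–24 h into K2EDTA and spun to plasma. Analysed by non-validated LC-MS/MS.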

[9] = Protein binding in cynomolgus monkey plasma at 5 uM incubated for 4 hrs measured by LC-MS/MS method; type: ADME, cell-free, Macaca fascicularis; conditions: read-out: PPB (converted)
[10] = target: Chromatin remodeling regulator CECR2 (Homo sapiens, UniProt Q9BXF3); test: Displacement of biotinylated histone H3K14 peptide ligand from human recombinant His-tagged CECR2 measured after 10 mins by TR-FRET assay
[11] = Volume of distribution at steady state in Sprague-Dawley rat at 1 mg/kg, iv or 5 mg/kg, po by LC-MS/MS method; type: ADME, organism-based; conditions: in vivo, read-out: Vdss
Outline: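 Male Sprague-Dawley rats, 6–9 weeks old, n=3 per route. Dosing was 1 mg/kg i.v. in PEG400/water 35/65 or 5 mg/kg p.o. in 0.5% methylcellulose/0.2% Tween 80; the p.o. group was fasted overnight. Catheter blood was taken at 0.033–24 h into K2EDTA and processed to plasma. Quantified by LC-MS/MS.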

[12] = AUClast in beagle dog at 1 mg/kg, iv or 5 mg/kg, po by LC-MS/MS method; type: ADME, organism-based, Canis lupus familiaris; conditions: in vivo; outline: as §2
[13] = test system: Rattus norvegicus; test: Neurotoxicity in rat assessed as effect on vocalization and hyperactivity at 250 mg/kg administered as single dose; type: toxicity, organism-based; conditions: in vivo
[14] = Cmax in Sprague-Dawley rat at 1 mg/kg, iv or 5 mg/kg, po by LC-MS/MS method; type: ADME, organism-based; conditions: in vivo; outline: as §3
[15] = Protein binding in rat plasma at 5 uM incubated for 4 hrs measured by LC-MS/MS method; type: ADME, cell-free; conditions: read-out: PPB (converted)
[16] = Cmax in beagle dog at 1 mg/kg, iv or 5 mg/kg, po by LC-MS/MS method; type: ADME, organism-based, Canis lupus familiaris; conditions: in vivo; outline: as §2
[17] = Ratio of unbound concentration in rat brain to plasma at 250 mg/kg measured after 3 hrs postdose; type: ADME, organism-based; conditions: read-out: K(p,uu,brain)
[18] = target: Histone acetyltransferase KAT2A (Homo sapiens, UniProt Q92830); test: Displacement of biotinylated histone H3K14 peptide ligand from recombinant His-tagged human GCN5L2 measured after 10 mins by TR-FRET assay
[19] = AUClast in CD-1 mouse at 1 mg/kg, iv or 5 mg/kg, po by LC-MS/MS method; type: ADME, organism-based; conditions: in vivo
Outline: (§4)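 Female CD-1 mice, 6–9 weeks, n = 3 per route. Dosed 1 mg/kg i.v. in PEG400/water (35/65) or 5 mg/kg p.o. as a suspension in 0.5% methylcellulose, 0.2% Tween 80. Serial tail-nick blood sampled to 24 h, diluted in EDTA-water. Parent drug measured by non-validated LC-MS/MS after acetonitrile precipitation with an indomethacin internal standard.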

[20] = target: Transcription initiation factor TFIID subunit 1 (Homo sapiens, UniProt P21675); test: Displacement of biotinylated histone H3K14 peptide ligand from recombinant His-tagged TAF1 bromodomain-2 (unknown origin) measured after 10 mins by TR-FRET assay
[21] = target: Nucleosome-remodeling factor subunit BPTF (Homo sapiens, UniProt Q12830); test: Displacement of biotinylated histone H3K14 peptide ligand from recombinant His-tagged BPTF (unknown origin) measured after 10 mins by TR-FRET assay
[22] = Cmax in CD-1 mouse at 1 mg/kg, iv or 5 mg/kg, po by LC-MS/MS method; type: ADME, organism-based; conditions: in vivo; outline: as §4
[23] = Oral bioavailability in CD-1 mouse at 5 mg/kg by LC-MS/MS method; type: ADME, organism-based; conditions: in vivo; outline: as §4
[24] = Clearance in Sprague-Dawley rat at 1 mg/kg, iv or 5 mg/kg, po by LC-MS/MS method; type: ADME, organism-based; conditions: in vivo; outline: as §3
[25] = Half life in CD-1 mouse at 1 mg/kg, iv or 5 mg/kg, po by LC-MS/MS method; type: ADME, organism-based; conditions: in vivo; outline: as §4
[26] = Half life in Sprague-Dawley rat at 1 mg/kg, iv or 5 mg/kg, po by LC-MS/MS method; type: ADME, organism-based; conditions: in vivo; outline: as §3
[27] = species: Homo sapiens; test: Selectivity ratio of IC50 for human recombinant His-tagged BRD4 bromodomain-1 to IC50 for recombinant His-tagged human CBP […]
Outline: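 TR-FRET competition binding: recombinant His-tagged bromodomains bind a biotinylated small-molecule ligand, and competing compound lowers the signal. IC50s are geometric means of at least two determinations. Selectivity is BRD4(1) IC50 (nM) divided by CBP IC50 (nM).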

Chain of Histone acetyltransferase KAT2A (Q92830 whole entry): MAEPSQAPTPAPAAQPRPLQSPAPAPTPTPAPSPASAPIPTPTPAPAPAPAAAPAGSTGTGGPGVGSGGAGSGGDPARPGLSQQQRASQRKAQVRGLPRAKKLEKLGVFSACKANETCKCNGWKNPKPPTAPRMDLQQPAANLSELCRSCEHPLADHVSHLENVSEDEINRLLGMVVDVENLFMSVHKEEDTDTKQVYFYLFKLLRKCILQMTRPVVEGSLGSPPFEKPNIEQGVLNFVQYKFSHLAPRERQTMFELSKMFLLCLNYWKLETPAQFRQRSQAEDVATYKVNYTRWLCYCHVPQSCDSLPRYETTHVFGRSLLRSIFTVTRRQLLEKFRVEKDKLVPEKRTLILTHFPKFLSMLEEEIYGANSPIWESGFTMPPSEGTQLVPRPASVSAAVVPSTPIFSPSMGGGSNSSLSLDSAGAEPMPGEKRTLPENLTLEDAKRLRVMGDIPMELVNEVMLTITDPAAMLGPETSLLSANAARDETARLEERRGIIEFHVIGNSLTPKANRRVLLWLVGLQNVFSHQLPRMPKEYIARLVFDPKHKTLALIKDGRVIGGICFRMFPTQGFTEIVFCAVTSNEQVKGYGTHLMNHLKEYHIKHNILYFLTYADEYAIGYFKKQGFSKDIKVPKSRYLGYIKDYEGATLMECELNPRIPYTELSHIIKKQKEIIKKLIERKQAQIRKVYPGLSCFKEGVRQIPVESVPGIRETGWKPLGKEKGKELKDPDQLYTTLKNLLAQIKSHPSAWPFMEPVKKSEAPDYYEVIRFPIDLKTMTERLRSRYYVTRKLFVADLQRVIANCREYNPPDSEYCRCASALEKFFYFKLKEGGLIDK
Chain of Chromatin remodeling regulator CECR2 (Q9BXF3 whole entry): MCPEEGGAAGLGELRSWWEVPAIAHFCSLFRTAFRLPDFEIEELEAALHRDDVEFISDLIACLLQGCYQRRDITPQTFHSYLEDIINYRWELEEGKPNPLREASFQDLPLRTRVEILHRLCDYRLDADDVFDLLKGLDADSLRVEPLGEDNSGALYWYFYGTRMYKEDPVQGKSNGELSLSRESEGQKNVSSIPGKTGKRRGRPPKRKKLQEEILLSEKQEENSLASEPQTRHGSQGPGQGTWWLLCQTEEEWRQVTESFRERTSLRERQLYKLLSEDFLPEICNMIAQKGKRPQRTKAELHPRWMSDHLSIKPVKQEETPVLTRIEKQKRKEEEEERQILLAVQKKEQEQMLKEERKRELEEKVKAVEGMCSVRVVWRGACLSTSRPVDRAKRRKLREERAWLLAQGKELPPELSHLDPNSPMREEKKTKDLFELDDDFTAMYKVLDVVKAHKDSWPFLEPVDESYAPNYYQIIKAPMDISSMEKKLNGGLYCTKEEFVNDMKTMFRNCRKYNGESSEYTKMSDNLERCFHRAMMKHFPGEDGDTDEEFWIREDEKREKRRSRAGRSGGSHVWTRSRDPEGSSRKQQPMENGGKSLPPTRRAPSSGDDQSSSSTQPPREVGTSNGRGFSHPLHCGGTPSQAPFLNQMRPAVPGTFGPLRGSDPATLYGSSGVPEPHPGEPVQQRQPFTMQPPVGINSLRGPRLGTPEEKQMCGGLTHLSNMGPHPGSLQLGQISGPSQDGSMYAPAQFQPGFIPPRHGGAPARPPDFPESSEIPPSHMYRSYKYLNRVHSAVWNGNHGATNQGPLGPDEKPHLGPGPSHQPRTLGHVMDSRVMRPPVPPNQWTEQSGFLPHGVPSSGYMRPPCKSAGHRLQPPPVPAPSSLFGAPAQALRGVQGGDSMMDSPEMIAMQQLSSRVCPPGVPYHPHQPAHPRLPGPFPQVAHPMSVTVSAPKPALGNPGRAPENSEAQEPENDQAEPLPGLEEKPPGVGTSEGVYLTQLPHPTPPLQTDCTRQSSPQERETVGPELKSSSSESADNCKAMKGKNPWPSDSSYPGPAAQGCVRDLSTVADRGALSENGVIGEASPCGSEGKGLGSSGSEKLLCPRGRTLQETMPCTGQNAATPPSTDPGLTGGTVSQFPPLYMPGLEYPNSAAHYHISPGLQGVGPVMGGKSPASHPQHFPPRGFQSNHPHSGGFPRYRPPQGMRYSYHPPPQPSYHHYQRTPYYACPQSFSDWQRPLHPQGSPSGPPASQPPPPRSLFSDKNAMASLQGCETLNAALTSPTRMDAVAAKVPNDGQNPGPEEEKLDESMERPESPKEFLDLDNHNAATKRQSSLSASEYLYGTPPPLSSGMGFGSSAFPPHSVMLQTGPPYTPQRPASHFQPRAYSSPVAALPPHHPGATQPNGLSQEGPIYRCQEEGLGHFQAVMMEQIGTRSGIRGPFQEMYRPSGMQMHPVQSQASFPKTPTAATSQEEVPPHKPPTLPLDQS
Chain of Transcription initiation factor TFIID subunit 1 (P21675 whole entry): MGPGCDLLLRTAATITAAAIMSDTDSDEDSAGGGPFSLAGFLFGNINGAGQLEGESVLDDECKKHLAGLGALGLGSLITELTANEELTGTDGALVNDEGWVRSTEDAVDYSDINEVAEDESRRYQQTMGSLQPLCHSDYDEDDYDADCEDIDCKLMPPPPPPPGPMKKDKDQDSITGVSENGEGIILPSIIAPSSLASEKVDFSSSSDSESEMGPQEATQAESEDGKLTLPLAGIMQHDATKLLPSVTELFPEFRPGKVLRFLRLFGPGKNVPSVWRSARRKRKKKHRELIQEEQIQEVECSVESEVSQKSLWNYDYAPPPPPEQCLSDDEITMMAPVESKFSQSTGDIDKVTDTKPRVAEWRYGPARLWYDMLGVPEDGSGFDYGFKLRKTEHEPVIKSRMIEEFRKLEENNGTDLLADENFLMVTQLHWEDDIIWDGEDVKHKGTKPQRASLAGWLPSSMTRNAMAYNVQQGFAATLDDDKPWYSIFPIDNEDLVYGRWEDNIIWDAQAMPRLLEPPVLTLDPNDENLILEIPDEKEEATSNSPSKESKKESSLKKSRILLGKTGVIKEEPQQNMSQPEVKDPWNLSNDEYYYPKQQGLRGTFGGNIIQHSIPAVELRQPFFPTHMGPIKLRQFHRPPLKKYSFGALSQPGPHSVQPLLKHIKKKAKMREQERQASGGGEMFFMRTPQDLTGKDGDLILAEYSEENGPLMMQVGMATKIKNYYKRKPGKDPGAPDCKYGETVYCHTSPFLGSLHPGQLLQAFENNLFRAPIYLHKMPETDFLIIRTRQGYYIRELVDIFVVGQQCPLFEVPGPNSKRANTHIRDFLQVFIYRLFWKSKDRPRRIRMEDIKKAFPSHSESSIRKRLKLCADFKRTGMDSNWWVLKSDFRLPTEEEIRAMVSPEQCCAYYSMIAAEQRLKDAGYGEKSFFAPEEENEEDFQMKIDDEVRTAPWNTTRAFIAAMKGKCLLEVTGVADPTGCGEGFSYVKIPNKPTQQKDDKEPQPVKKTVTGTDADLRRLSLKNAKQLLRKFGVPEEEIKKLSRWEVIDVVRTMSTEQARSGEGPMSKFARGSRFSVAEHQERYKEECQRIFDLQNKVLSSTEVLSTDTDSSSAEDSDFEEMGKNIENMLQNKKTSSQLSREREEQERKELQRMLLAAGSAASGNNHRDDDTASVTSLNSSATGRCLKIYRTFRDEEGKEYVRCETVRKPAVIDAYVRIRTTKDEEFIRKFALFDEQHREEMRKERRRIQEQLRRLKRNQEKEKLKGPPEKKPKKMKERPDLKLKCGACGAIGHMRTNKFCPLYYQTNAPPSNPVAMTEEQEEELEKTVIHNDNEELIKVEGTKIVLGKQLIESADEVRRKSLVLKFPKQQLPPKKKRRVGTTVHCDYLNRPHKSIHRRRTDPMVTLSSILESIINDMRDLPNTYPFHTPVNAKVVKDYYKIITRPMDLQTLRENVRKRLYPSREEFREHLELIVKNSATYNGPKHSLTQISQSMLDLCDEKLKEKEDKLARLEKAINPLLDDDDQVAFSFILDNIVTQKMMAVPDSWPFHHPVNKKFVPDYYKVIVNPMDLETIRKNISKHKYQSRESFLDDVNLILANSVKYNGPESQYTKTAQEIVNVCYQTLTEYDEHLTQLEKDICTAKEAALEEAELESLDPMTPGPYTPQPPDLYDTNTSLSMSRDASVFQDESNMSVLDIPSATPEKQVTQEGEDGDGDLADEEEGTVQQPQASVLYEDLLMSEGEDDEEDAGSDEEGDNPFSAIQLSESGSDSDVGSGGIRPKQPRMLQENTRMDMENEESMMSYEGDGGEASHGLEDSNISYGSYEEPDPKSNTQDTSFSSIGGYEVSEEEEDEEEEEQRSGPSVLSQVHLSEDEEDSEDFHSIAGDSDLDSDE
Chain of Bromodomain-containing protein 9 (Q9H8M2 whole entry): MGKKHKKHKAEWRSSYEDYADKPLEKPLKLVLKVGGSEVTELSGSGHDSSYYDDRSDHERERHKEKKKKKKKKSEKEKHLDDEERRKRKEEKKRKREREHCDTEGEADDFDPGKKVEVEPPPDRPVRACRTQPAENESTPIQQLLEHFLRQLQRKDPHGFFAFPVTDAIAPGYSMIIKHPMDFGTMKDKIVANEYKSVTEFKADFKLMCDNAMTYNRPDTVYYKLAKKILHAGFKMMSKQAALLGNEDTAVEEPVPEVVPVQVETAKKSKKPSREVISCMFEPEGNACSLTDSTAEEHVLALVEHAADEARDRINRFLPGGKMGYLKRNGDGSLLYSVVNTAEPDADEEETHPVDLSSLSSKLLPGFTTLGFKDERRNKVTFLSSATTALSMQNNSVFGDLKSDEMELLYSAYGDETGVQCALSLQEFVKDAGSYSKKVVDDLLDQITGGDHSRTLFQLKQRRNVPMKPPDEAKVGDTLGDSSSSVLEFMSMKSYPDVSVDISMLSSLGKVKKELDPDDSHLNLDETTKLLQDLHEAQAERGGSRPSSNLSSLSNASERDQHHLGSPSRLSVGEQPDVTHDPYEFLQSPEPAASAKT

SMILES | bioavailability [1] [%] | clearance [2] [mL/min/kg] | Papp A→B at 3 h, 10 µM [3] [×10⁻⁶ cm/s] | half-life [4] [h] | IC50 [5] [µM] | fraction unbound at 4 h, 5 µM [6] | Vd [7] [L/kg] | AUC(0-t) [8] [µM·h] | fraction unbound at 4 h, 5 µM [9] | IC50 [10] [µM] | Vd [11] [L/kg] | AUC(0-t) [12] [µM·h] | Activity [13] | Cmax [14] [µM] | fraction unbound at 4 h, 5 µM [15] | Cmax [16] [µM] | Kp uu at 3 h [17] | IC50 [18] [µM] | AUC(0-t) [19] [µM·h] | IC50 [20] [µM] | further results
CC(=O)N1CCc2c(c(N3CCCc4cc(-c5cnn(C)c5)c(C(F)F)cc43)nn2C2CCOCC2)C1 | 39 | 4.6 | 15 | 2.8 | > 20 | 0.16 | 1.4 | 9.4 | 0.21 | 14 | 0.81 | 31 | Toxic | 3.2 | 0.12 | 5.1 | 0.43 | > 20 | 13.7 | > 20 | IC50 [21]: > 20 µM; Cmax [22]: 4.2 µM; bioavailability [23]: 72%; clearance [24]: 16 mL/min/kg; half-life [25]: 1.1 h; half-life [26]: 0.66 h; Ratio IC50 [27]: 3820
CNC(=O)N1CCc2c(c(N3CCCc4cc(-c5cnn(C)c5)c(C(F)F)cc43)nn2C2CCOCC2)C1 | 28 | 4.8 | 19 | 0.72 | > 20 | 0.16 | 1 | 16 | 0.22 | > 20 | 0.64 | 44 | Non-Toxic | 4.1 | 0.06 | 8.3 | 0.02 | > 20 | 6.5 | > 20 | IC50 [21]: > 20 µM; Cmax [22]: 23 µM; bioavailability [23]: 73%; clearance [24]: 3.8 mL/min/kg; half-life [25]: 1.4 h; half-life [26]: 3.7 h; Ratio IC50 [27]: 5420
